# GRIN3A LBD mod – modulators (binders) of human NR3A ligand-binding domain. Tm shift relative to glycine control, % at 25 µM. 340,000 tested, 2.5% active. NR3A LBD differential scanning fluorimetry, Tm shift; 0% = protein alone, 100% = glycine-bound protein;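 active = melting temperature shift of at least 10% of the positive control shift, at one fixed dose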
# PAFAH1B2 inh – inhibitors of human PAFAH1B2; P68402; recombinant PAFAH1B2, FP-rhodamine activity probe, fluorescence polarization; inhibition, % at 3.39 µM; 340,000 tested, 1.2% active; AID 492953;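 active = inhibition above the mean of all tested compounds plus 3 SD, cut at about 24% in these data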
# pPAFAH inh – inhibitors of human plasma PAF acetylhydrolase (pPAFAH); recombinant pPAFAH, FP-rhodamine probe fluorescence polarization; inhibition, % at 3.39 µM; 330,000 tested, 1.5% active; AID 463082;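 active = inhibition above the mean inhibition across the screen plus 3 SD, cut at about 25% in these data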;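 note: inhibitors block binding of the rhodamine activity-based probe so polarization drops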
# Target sequence (Q13093 whole entry, looked up): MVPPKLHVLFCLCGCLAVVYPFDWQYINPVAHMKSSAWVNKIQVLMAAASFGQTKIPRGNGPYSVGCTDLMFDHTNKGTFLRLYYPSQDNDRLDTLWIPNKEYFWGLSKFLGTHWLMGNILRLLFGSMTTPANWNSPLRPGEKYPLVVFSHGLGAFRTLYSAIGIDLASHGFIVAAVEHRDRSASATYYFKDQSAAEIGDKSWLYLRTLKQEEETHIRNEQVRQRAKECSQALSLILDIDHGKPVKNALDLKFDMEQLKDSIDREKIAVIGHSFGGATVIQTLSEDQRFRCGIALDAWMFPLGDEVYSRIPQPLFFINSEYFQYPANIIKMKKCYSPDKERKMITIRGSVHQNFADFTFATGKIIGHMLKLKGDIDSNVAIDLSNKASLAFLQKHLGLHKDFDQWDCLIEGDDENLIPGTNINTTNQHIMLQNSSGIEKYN
# PAFAH2 FP inh – PAFAH2 (human) inhibition. inhibition, % at 3.39 µM. 340,000 tested, 0.99% active. Q99487. recombinant PAFAH2, FP-rhodamine activity probe, fluorescence polarization. AID 492956;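 active = inhibition above the mean over all tested compounds plus 3 SD, cut at about 30% in these data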;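 note: inhibitors block probe labeling of enzyme so polarization drops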
# UCH37 DUB inh – human UCH37 deubiquitinating enzyme inhibition | inhibition, % (concentration not given with the values) | purified proteasome/UCH37, Ub-AMC cleavage fluorescence | AID 588478 | 330,000 tested, 0.33% active;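 active = mean inhibition over replicate wells above about 20%, limit read from the data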
#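 assay system = human UCH37 enzyme supplied as purified proteasome complex | amount = proteasome at 0.15 nM in the dispensed enzyme solution | schedule = 30 min compound-proteasome preincubation then 25 min substrate reaction, room temperature | measured by = fluorescence, ex 355 nm, em 460 nm | benchmarks = no-proteasome wells (full inhibition) and compound-free wells (no inhibition)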
# PAFAH1B3 FP inh – PAFAH1B3 (human) inhibition; Q15102; recombinant PAFAH1B3, FP-rhodamine probe, fluorescence polarization; inhibition, % at 3.39 µM; 340,000 tested, 0.28% active;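 active = inhibition above the screen-wide average of all tested compounds plus 3 SD, cut at about 25% in these data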
# A number is an active result; i = inactive; nt = no result given. Sampled rows, rich in hits. Any-hit rate of the full collection: about 4.8%.
SMILES,GRIN3A LBD mod,PAFAH1B2 inh,pPAFAH inh,PAFAH2 FP inh,UCH37 DUB inh,PAFAH1B3 FP inh
CC(C)C=NNc1nc(-c2ccc(Br)cc2)cs1,nt,nt,nt,nt,i,nt
O=C(NN=Cc1c[nH]c2ccccc12)c1cc(-c2ccc3ccccc3c2)n[nH]1,nt,nt,nt,nt,i,nt
O=C1C(Cl)=C(N2CCN(c3ccccc3[N+](=O)[O-])CC2)C(=O)c2ccccc21,i,28.3,i,40.0,i,48.6
Cc1ccc(CNC(=S)Nc2ccc(C)c([N+](=O)[O-])c2)cc1,11,i,i,i,i,i
CSCCC(NS(=O)(=O)c1ccc(Cl)cc1)C(=O)OCc1c(Cl)cccc1Cl (centres undefined),i,26.6,i,i,i,i
Cc1ccccc1CN1C(=O)CSC1=NN=Cc1ccco1,nt,nt,nt,nt,i,nt
OCCC1CN(Cc2c(F)cccc2Cl)CCN1C1CCCCC1 (centres undefined),i,i,32,i,i,i
Oc1ccc(/C=N/N2CCN(C3c4ccccc4-c4ccccc43)CC2)cc1O,i,i,33,i,nt,i
O=C(CCCN1C(=O)C2CC=CCC2C1=O)Nc1cccc(F)c1 (centres undefined),11,i,i,i,i,i
O=[N+]([O-])c1ccc(Cl)c(C=Nn2c(-c3ccncc3)n[nH]c2=S)c1,nt,nt,nt,nt,i,nt
COC(=O)NN=Cc1sc(N2CCCCC2)nc1-c1cccs1,nt,nt,nt,nt,i,nt
CC1=C(C(=O)OCc2ccccc2)C(c2ccccc2)NC(=O)N1CCCCCC(=O)O (centres undefined),i,i,i,i,i,i
CC(C)CNC(=O)COC(=O)c1ccc2c(c1)C(=O)N(Cc1ccco1)C2=O,i,i,27,i,i,i
CC1=NN(c2ccccc2)C(=O)C1N=Nc1cccc(O)c1 (centres undefined),i,i,i,i,i,i
COc1ccc(NS(=O)(=O)c2cccc(NC(=O)C34CCC(CC3)C4)c2)cc1,i,i,26.0,i,i,i
COc1ccc(/C=N/NC(=O)c2ccc3ccccc3c2)cc1OS(=O)(=O)c1ccc(NC(C)=O)cc1,28,i,i,i,nt,i
Brc1ccc(N/N=C(/N=Nc2nn[nH]n2)c2ccccc2)cc1,i,i,60.5,44.3,nt,i
Cc1ccc(N2CCN(S(=O)(=O)c3nnc(NC(=O)c4ccccc4)s3)CC2)cc1,10.0,i,i,i,i,i
CCc1nnc(NS(=O)(=O)c2ccc(NC(=S)NC(=O)/C=C/c3ccc(C(C)C)cc3)cc2)s1,15.0,i,i,i,i,i
COc1ccccc1NC(=O)COC(=O)C12CC3CC(CC(Br)(C3)C1)C2,i,30,i,i,i,i
CCOC(=O)NN=Cc1cn(Cc2ccc(Cl)cc2)c2ccccc12,nt,nt,nt,nt,i,nt
COc1ccc(CCNC(=O)CC(C)=NNC(=O)COc2ccc(C)cc2Br)cc1OC,nt,nt,nt,nt,i,nt
CC(=O)c1ccc(NC(=O)Nc2ccc(Cl)cc2)cc1,31,i,i,i,i,i
O=C(NN=Cc1ccc(OCC2COCCO2)cc1)c1ccc(Br)cc1 (centres undefined),nt,nt,nt,nt,i,nt
C(=N\n1cnnc1)/c1cccc(OCCOc2ccccc2)c1,i,28,i,i,nt,i
SMILES,GRIN3A LBD mod,PAFAH1B2 inh,pPAFAH inh,PAFAH2 FP inh,UCH37 DUB inh,PAFAH1B3 FP inh
S=c1[nH]nc(-c2ccco2)n1N=Cc1ccc(Cl)c(Cl)c1,nt,nt,nt,nt,i,nt
CS(=O)(=O)Nc1ccccc1C(=O)Nc1cc(Cl)cc(Cl)c1,i,i,28,i,i,i
CC(=NN1CCN(Cc2ccccc2)CC1)c1ccco1,nt,nt,nt,nt,i,nt
CC(C)OC(=O)c1ccc(NCc2cc(O)ccc2O)cc1,i,i,nt,i,nt,i
O=C(Nc1ccc(Nc2ccccc2)cc1)Nc1ccccc1Cl,17.8,i,i,i,i,i
CN(C)S(=O)(=O)c1cccc(NC(=S)NN=Cc2cc(Br)ccc2O)c1,nt,nt,nt,nt,i,nt
COC(=O)CCCC1=CC2=CC(=O)C(C)(OC(=O)CCc3ccccc3)C(=O)C2=CO1 (centres undefined),i,i,i,i,nt,i
Cc1ccc(S(=O)(=O)N=C(c2ccccc2)N(C)C)c(C)c1,nt,nt,nt,nt,i,nt
Cc1ccc(S(=O)(=O)N2[C@@H](c3ccc(Br)cc3)C(C(=O)O)=CC[C@H]2c2ccc(Cl)c(Cl)c2)cc1,i,87,i,i,i,i
CC(C)(C)c1ccc(C=NNC(=O)C(=O)NCCCN2CCOCC2)cc1,nt,nt,nt,nt,i,nt
Cc1ccc(NC(=S)N/N=C/c2ccc(Cl)c([N+](=O)[O-])c2)cc1,22,i,i,i,nt,i
C[C@@H](CSc1ccc(Br)cc1)CN1CC[C@H](C(C)(C)C)CCC1=O,10,i,i,i,i,i
c1ccc(SCc2cc(-c3ccccc3)no2)cc1,i,26.1,i,i,i,i
COc1ccc(C2CC(=O)N3CN(Cc4ccco4)CSC3=C2C#N)cc1 (centres undefined),i,i,i,i,i,i
S=C(NN=Cc1cccs1)NC1CC2CCC1C2 (centres undefined),nt,nt,nt,nt,i,nt
Cc1ccc(O)c(-c2cc(-c3ccccc3[N+](=O)[O-])[nH]n2)c1,i,i,i,i,i,i
CCc1sc(C(=O)Nc2ccc3c(c2)OCCO3)cc1Br,nt,i,i,i,nt,i
O=C(NN=Cc1cccs1)c1cc(-c2ccncc2)nc2ccccc12,nt,nt,nt,nt,i,nt

# Source: PubChem
